Each structure is given as a SMILES string. pIC50: −log10 of the molar value. Active and inactive are the calls of the source. The rule behind the calls is not given here.

Test [1] has as its system L1210. In words: Cytotoxicity against mouse L1210 cells after 48 hrs by coulter counter method. Format: functional, cell-based. The note with it: L1210, 48 h. The procedure, abridged: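 L1210 cells in RPMI 1640 with 2 mM L-glutamine, penicillin, streptomycin and 20% heat-inactivated horse serum at 37 °C, 5% CO2. Drugs added in DMSO (0.5% final) to exponentially growing cells seeded at 0.8 × 10^5 cells/mL. Cells counted in triplicate after 48 h by Coulter counter. IC50 taken from probit regression of percent growth inhibition against log dose.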

The test system of test [2] is L1210. In words: Cell cycle arrest in mouse L1210 cells assessed accumulation of cells at G1 phase at 100 uM after 21 hrs by propidium iodide staining-based flow cytometric analysis. Format: functional. The procedure, abridged:
(§1)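 L1210 leukemia cells in RPMI 1640 with 2 mM L-glutamine, penicillin, streptomycin and 20% heat-inactivated horse serum, exposed to several drug concentrations for 21 h at 37 °C, 5% CO2. Cells fixed in 70% ethanol, washed, then stained 30 min at room temperature in PBS containing RNAse and propidium iodide. Flow cytometry; result given as percentage of cells in each cell-cycle phase.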
(A flow cytometer gives signals particle by particle.)

Test [3] deals with GTPase KRas (Homo sapiens) (UniProt P01116). In words: Inhibition of KRas in human RKO cells at 0.2 uM relative to control. In kind it is cell-based.
Test [4] has the same target. In words: Inhibition of KRas in human RKO cells at 20 uM relative to control. Format: cell-based.
Test [5] has the same target. In words: Inhibition of KRas in human Colon 320 cells at 0.2 uM relative to control. In kind it is cell-based.
The target is the same in test [6]. In words: Inhibition of KRas in human Colon 320 cells at 2 uM relative to control. Format: cell-based.
Test [7] has the same target. In words: Inhibition of KRas in human Colon 320 cells at 20 uM relative to control. In kind it is cell-based.
The target is the same in test [8]. In words: Inhibition of KRas in human SNU-C1 cells at 20 uM relative to control. In kind it is cell-based.
Test [9] shares this target. In words: Inhibition of KRas in human SNU-C1 cells at 2 uM relative to control. In kind it is cell-based.
The target is the same in test [10]. In words: Inhibition of KRas in human RKO cells at 2 uM relative to control. In kind it is cell-based.
The test system of test [11] is L1210. In words: Cell cycle arrest in mouse L1210 cells assessed accumulation of cells at 8N phase at 5 uM after 21 hrs by propidium iodide staining-based flow cytometric analysis relative to control. In kind it is functional. The procedure, abridged: as §1
The target of test [12] is GTPase KRas (Homo sapiens) (UniProt P01116). In words: Inhibition of KRas in human SNU-C1 cells at 0.2 uM relative to control. In kind it is cell-based.
For test [13] the target is unchanged. In words: Inhibition of KRas in human HCT cells at 0.2 uM relative to control. Format: cell-based.
Test [14] has the same target. In words: Inhibition of KRas in human HCT cells at 2 uM relative to control. In kind it is cell-based.
Test [15] has the same target. In words: Inhibition of KRas in human HCT cells at 20 uM relative to control. Format: cell-based.
Test [16] has as its system L1210. In words: Cell cycle arrest in mouse L1210 cells assessed accumulation of cells at 8N phase at 10 uM after 21 hrs by propidium iodide staining-based flow cytometric analysis relative to control. In kind it is functional. In a few lines:
as §1

In test [17] the test system is L1210. In words: Cell cycle arrest in mouse L1210 cells assessed accumulation of cells at G1 phase at 25 uM after 21 hrs by propidium iodide staining-based flow cytometric analysis. Format: functional. The procedure, abridged:
as §1

The subject of test [18] is L1210. In words: Cell cycle arrest in mouse L1210 cells assessed accumulation of cells at G2/M phase at 100 uM after 21 hrs by propidium iodide staining-based flow cytometric analysis. In kind it is functional. The procedure, abridged:
as §1

Test [19] has as its system L1210. In words: Cell cycle arrest in mouse L1210 cells assessed accumulation of cells at G2/M phase at 50 uM after 21 hrs by propidium iodide staining-based flow cytometric analysis. Format: functional. In a few lines:
as §1

GTPase KRas (Homo sapiens), sequence (P01116 whole entry, looked up): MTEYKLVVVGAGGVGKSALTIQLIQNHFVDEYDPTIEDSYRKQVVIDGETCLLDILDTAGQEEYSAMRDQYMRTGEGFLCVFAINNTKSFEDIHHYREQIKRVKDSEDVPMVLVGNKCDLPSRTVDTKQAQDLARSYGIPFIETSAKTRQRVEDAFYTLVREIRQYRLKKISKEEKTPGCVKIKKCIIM

For orientation: pIC50 means the IC50 on a negative log10 scale, so that one unit is a factor of ten. In the test on L1210 [1], `COc1cc(C2NCCc3cc4c(cc32)OCCO4)cc(OC)c1OC` (stereo not drawn) showed a negative logarithm of the IC50 (pIC50) of 4.68. Moreover, the outcome in the test with L1210 [2] was Active.
In the test with L1210 [1], `COc1cc2c(cc1OC)C(c1cc(OC)c(OC)c(OC)c1)N(CC(O)CO)CC2` (stereo not drawn) had a negative logarithm of the IC50 (pIC50) of 4.82.
`COc1cc2c(cc1OC)C(c1cc(OC)c(OC)c(OC)c1)N(CCO)CC2` (stereo not drawn) had a pIC50 in the test on L1210 [1] of 4.63.
For orientation: inhibition means the drop in the measured response relative to a control, in per cent. Higher therefore signals a response far below the control. For the compound `COc1cc(C2c3cc4c(cc3CCN2CCO)OCCO4)cc(OC)c1OC` (stereo not drawn), the pIC50 in the test on L1210 [1] is 5.59. Besides, the inhibition in test [3] was determined as 0%; in test [4], 76.7%; in [5], 12.2%; in [6], 0%; in test [7], 78.2%; in test [8] it was 19.7%. In addition, the inhibition in [9] came out at 11.5%; in test [10] it was 6.3%; in test [12] it was 12.3%; in test [13], 18%; in [14] it was 12.1%; in test [15], 46.5%. For the same compound, the Activity with L1210 [11] was 70%.
`COc1cc(C2c3cc4c(cc3CCN2c2ccc(C#N)cc2)OCCO4)cc(OC)c1OC` (stereo not drawn) showed a negative logarithm of the IC50 (pIC50) in the test on L1210 [1] of 5.44. Moreover, the inhibition was found to be 95.8% in test [3]; 66.5% in [4]; 0% in test [5]; 22.5% in [6]; 89.9% in test [7]; 43.5% in test [8]. In addition, the inhibition in test [9] came out at 32.5%; in [10] it was 7.7%; in [12] it was 6.6%; in test [13], 35.9%; in test [14] it was 16%; in test [15], 45.2%. The same compound yielded an Activity in the test on L1210 [16] of 70%.
In the test with L1210 [1], `COc1cc(C2c3cc4c(cc3CCN2CC#N)OCCO4)cc(OC)c1OC` (stereo not drawn) gave a pIC50 of 5.38. The inhibition worked out at 0% in [3]; 79.2% in test [4]; 0% in test [5]; 8.2% in [6]; 74.7% in [7]; 59.8% in test [8]. Moreover, the inhibition was 6% in test [9]; 16.3% in test [10]; 10% in [12]; 12.1% in test [13]; 17% in [14]; 49.1% in test [15]. Besides, in the test on L1210 [2], the outcome was Active.
Regarding `CCOC(=O)CCCCCN1CCc2cc3c(cc2C1c1cc(OC)c(OC)c(OC)c1)OCCO3` (stereo not drawn), the negative logarithm of the IC50 (pIC50) in the test on L1210 [1] is < 5.00.
On to `CCN(CC)CCN1CCc2cc3c(cc2C1c1cc(OC)c(OC)c(OC)c1)OCCO3` (stereo not drawn), for which the pIC50 in the test with L1210 [1] was 5.39.
On to `COc1cc(C2c3cc4c(cc3CCN2CCCCCC(=O)O)OCCO4)cc(OC)c1OC` (stereo not drawn), for which the pIC50 in the test on L1210 [1] was 5.03. Against the preceding compound, the pIC50 is 0.36 log units lower.
Take `COc1cc(C2c3cc4c(cc3CCN2CCN(C)C)OCCO4)cc(OC)c1OC` (stereo not drawn): the negative-log IC50 (pIC50) in the test with L1210 [1] was 5.43. Moreover, the outcome in the test on L1210 [17] was Active.
`COc1cc(C2c3cc4c(cc3CCN2CCN)OCCO4)cc(OC)c1OC` (stereo not drawn) had a pIC50 with L1210 [1] of 5.70. Also, the inhibition was 0% in [3]; 92.7% in [4]; 0% in test [5]; 20.1% in [6]; 85.3% in [7]; 57.1% in [8]. Also, the inhibition in test [9] came out at 2.4%; in [10], 10.1%; in test [12], 12.2%; in test [13], 0%; in [14], 16.2%; in [15], 56.9%. Further, the result in the test on L1210 [17] was Active.
As to `CCOC(CCN1CCc2cc3c(cc2C1c1cc(OC)c(OC)c(OC)c1)OCCO3)OCC` (stereo not drawn), in the test with L1210 [1], the pIC50 is < 5.00.
For the compound `CCOC(=O)N1CCc2cc3c(cc2C1c1cc(OC)c(OC)c(OC)c1)OCCO3` (stereo not drawn), the negative-log IC50 (pIC50) with L1210 [1] is < 5.00.
Still for that read-out and setting: then `O=C(O)CCCCCN1CCc2cc3c(cc2C1c1ccncc1)OCCO3` (stereo not drawn), with < 5.00; and `CCOC(=O)N1CCc2cc3c(cc2C1c1ccncc1)OCCO3` (stereo not drawn), with < 5.00.
`COc1cc(-c2nccc3cc4c(cc23)OCCO4)cc(OC)c1OC` had a pIC50 in the test on L1210 [1] of 4.60. In the test on L1210 [18], the result was Active.
`COc1cc(C2c3cc4c(cc3CCN2c2ccc([N+](=O)[O-])cc2)OCCO4)cc(OC)c1OC` (stereo not drawn): the pIC50 in the test on L1210 [1] was 5.34. In addition, the inhibition came to 17.9% in test [3]; 70.5% in test [4]; 0% in test [5]; 4% in test [6]; 92.5% in test [7]; 42.7% in [8]. Moreover, the inhibition in test [9] amounted to 35%; in test [10], 32.9%; in [12], 17.7%; in test [13] it was 0%; in [14], 19.3%; in [15], 55.9%. Further, in the test with L1210 [17], the outcome was Active.
Take `COC(=O)CCCCCN1CCc2cc3c(cc2C1c1ccncc1)OCCO3` (stereo not drawn): the pIC50 with L1210 [1] is < 5.00.
Take `COc1cc2c(c3c1c(=O)c1ccccc1n3C)C=CC(C)(C)O2` [ACRONINE]: the negative logarithm of the IC50 (pIC50) in the test on L1210 [1] was 4.68. The result with L1210 [19] was Active.

(Values after ChEMBL document CHEMBL4145473, “Substituted tetrahydroisoquinolines: synthesis, characterization, antitumor activity and other biological properties” (Eur J Med Chem, 2018).)
